Converted amounts (≈) assume the structure as drawn. The source made the active and inactive calls. The calls are words filed in the database; no cut-off is given here.
Assays:
Cryptococcus neoformans = experiment: Antifungal activity against Cryptococcus neoformans 32609 after 72 hrs by serial dilution method; type: functional; details: Cryptococcus neoformans, 32609, 72 h
Candida albicans [1] = experiment: Antifungal activity against fluconazole-sensitive Candida albicans SC5314 after 24 hrs by serial dilution method; type: functional; details: SC5314, 24 h
Trichophyton rubrum = experiment: Antifungal activity against Trichophyton rubrum Cmccftla after 7 days by serial dilution method; type: functional; details: 168 h
Candida albicans [2] = experiment: Fungicidal activity against fluconazole-sensitive Candida albicans SC5314 at 32 ug/ml after 12 to 48 hrs; type: functional, organism-based
In short: (§1)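 Time-kill: C. albicans (SC5314 or 103) inoculated at 10^5 CFU/mL, untreated or with drug (2–32 μg/mL; fluconazole 32 μg/mL reference); CFU/mL counted after 0, 12, 24 and 48 h.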

Nakaseomyces glabratus = experiment: Antifungal activity against Candida glabrata 537 after 24 hrs by serial dilution method; type: functional; details: Nakaseomyces glabratus, 537, 24 h
Nannizzia gypsea = experiment: Antifungal activity against Microsporum gypseum Cmccfmza after 7 days by serial dilution method; type: functional; details: 168 h
Candida parapsilosis = experiment: Antifungal activity against Candida parapsilosis ATCC 22019 after 24 hrs by serial dilution method; type: functional; details: Lodderomyces parapsilosis, ATCC 22019, 24 h
Aspergillus fumigatus = experiment: Antifungal activity against Aspergillus fumigatus 07544 after 7 days by serial dilution method; type: functional; details: Aspergillus fumigatus, 07544, 168 h
Candida albicans [3] = experiment: Antifungal activity against fluconazole-sensitive Candida albicans SC5314 assessed as change in obtusifoliol composition at 8 ug/ml after 24 hrs by GC-MS analysis relative to control; type: functional
In short: (§2)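 C. albicans SC5314 exposed to 8 μg/mL for 24 h, sterols analysed by GC-MS with cholesterol internal standard; each sterol expressed as % of total sterol fraction versus no-drug control; average of three independent experiments.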

Candida albicans [4] = experiment: Antifungal activity against fluconazole-resistant Candida albicans 07109 after 24 hrs by serial dilution method; type: functional; details: Candida albicans, 07109, 24 h
Candida albicans [5] = experiment: Antifungal activity against fluconazole-sensitive Candida albicans SC5314 assessed as change in ergosterol composition at 8 ug/ml after 24 hrs by GC-MS analysis (reference value: 90%); type: functional; in short: as §2
Candida albicans [6] = experiment: Antifungal activity against fluconazole-resistant Candida albicans 103 after 24 hrs by serial dilution method; type: functional; details: Candida albicans, 103, 24 h
Candida albicans [7] = experiment: Antifungal activity against fluconazole-sensitive Candida albicans SC5314 assessed as abnormal cell shape at 8 ug/ml after 8 hrs by TEM analysis; type: functional, organism-based
In short: (§3)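 Transmission electron microscopy of C. albicans SC5314 cells exposed to 8 μg/mL drug for 8 h; untreated cells as reference; cell wall, membrane, cytoplasm and vacuole morphology inspected.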

Candida albicans [8] = experiment: Inhibition of biofilm formation of fluconazole-sensitive Candida albicans SC5314 at 64 ug/ml after 48 hrs by XTT assay relative to control; type: functional
In short: (§4)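 Biofilm formation by C. albicans SC5314 or 103 in presence of 2–64 μg/mL drug (fluconazole 64 μg/mL reference); quantified by XTT reduction as % of blank control; mean ± standard deviation of three independent experiments, ANOVA and Student t test.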

Candida albicans [9] = experiment: Antifungal activity against fluconazole-resistant Candida albicans 805 after 24 hrs by serial dilution method; type: functional; details: Candida albicans, 805, 24 h
Candida albicans [10] = experiment: Antifungal activity against fluconazole-resistant Candida albicans 100 after 24 hrs by serial dilution method; type: functional; details: Candida albicans, 100, 24 h
Candida albicans [11] = experiment: Fungicidal activity against fluconazole-sensitive Candida albicans SC5314 assessed as reduction in fungi density after 24 hrs; type: functional, organism-based; in short: as §1
Candida albicans [12] = experiment: Antifungal activity against fluconazole-sensitive Candida albicans SC5314 assessed as change in eburicol composition at 8 ug/ml after 24 hrs by GC-MS analysis relative to control; type: functional; in short: as §2
Candida albicans [13] = experiment: Inhibition of hyphal growth of fluconazole-sensitive Candida albicans SC5314 at 8 ug/ml after 16 hrs by light microscopic analysis; type: functional, organism-based
In short: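 C. albicans SC5314 incubated in RPMI 1640 liquid medium at 37 °C for 16 h with or without drug (2–8 μg/mL); hyphal, pseudohyphal or yeast morphology scored microscopically against blank control.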

Candida albicans [14] = experiment: Antifungal activity against fluconazole-sensitive Candida albicans SC5314 assessed as change in lanosterol composition at 8 ug/ml after 24 hrs by GC-MS analysis (reference value: 1.5%); type: functional; in short: as §2
Candida albicans [15] = experiment: Antifungal activity against fluconazole-sensitive Candida albicans SC5314 assessed as cell membrane damage at 8 ug/ml after 8 hrs by TEM analysis; type: functional, organism-based; in short: as §3
Candida albicans [16] = experiment: Inhibition of biofilm formation of fluconazole-resistant Candida albicans 103 at 64 ug/ml after 48 hrs by XTT assay; type: functional, organism-based; in short: as §4
Candida albicans [17] = experiment: Antifungal activity against fluconazole-sensitive Candida albicans SC5314 assessed as change in sterol composition at 8 ug/ml after 24 hrs by GC-MS analysis (reference value: 8.5%); type: functional; in short: as §2
Candida tropicalis = experiment: Antifungal activity against Candida tropicalis after 7 days by serial dilution method; type: functional; details: 168 h
Pichia kudriavzevii = experiment: Antifungal activity against Candida krusei 0710397 after 7 days by serial dilution method; type: functional; details: Pichia kudriavzevii, 0710397, 168 h

| SMILES | MIC80 (Cryptococcus neoformans) [µg/mL] | MIC80 (Candida albicans [1]) [µg/mL] | MIC80 (Trichophyton rubrum) [µg/mL] | MIC80 (Nakaseomyces glabratus) [µg/mL] | MIC80 (Nannizzia gypsea) [µg/mL] | MIC80 (Candida parapsilosis) [µg/mL] | MIC80 (Aspergillus fumigatus) [µg/mL] | also measured |
| --- | --- | --- | --- | --- | --- | --- | --- | --- |
| Cc1ccc2c(c1)[C@@H]1CN(C)CC[C@@H]1N2C(=O)c1ccc2ccccc2c1 | 8 (≈ 22.4 µM) | 32 (≈ 89.8 µM) | 16 (≈ 44.9 µM) | > 64 | 32 (≈ 89.8 µM) | 16 (≈ 44.9 µM) | > 64 | Activity (Candida albicans [2]): Active |
| OC(Cn1cncn1)(Cn1cncn1)c1ccc(F)cc1F [FLUCONAZOLE] | 2 (≈ 6.53 µM) | 0.5 (≈ 1.63 µM) | 4 (≈ 13.1 µM) | 0.5 (≈ 1.63 µM) | 1 (≈ 3.27 µM) | 2 (≈ 6.53 µM) | > 64 | Activity (Candida albicans [3]): 6.5%; MIC80 (Candida albicans [4]): > 1020 µg/mL; Activity (Candida albicans [2]): Active; Activity (Candida albicans [5]): 0.6%; MIC80 (Candida albicans [6]): 4 µg/mL (≈ 13.1 µM); Activity (Candida albicans [7]): Active; inhibition (Candida albicans [8]): inactive; MIC80 (Candida albicans [9]): > 1020 µg/mL; MIC80 (Candida albicans [10]): > 1020 µg/mL; Activity (Candida albicans [11]): inactive; Activity (Candida albicans [12]): 82.2%; growth inhibition (GI) (Candida albicans [13]): inactive; Activity (Candida albicans [14]): 5.9%; Activity (Candida albicans [15]): Active; inhibition (Candida albicans [16]): inactive; Activity (Candida albicans [17]): 4.8%; MIC80 (Candida tropicalis): 1 µg/mL (≈ 3.27 µM); MIC80 (Pichia kudriavzevii): 4 µg/mL (≈ 13.1 µM) |
| CN1CCc2c(c3cc(C(F)(F)F)ccc3n2CCCOc2ccc(Cl)cc2)C1 | 64 (≈ 151 µM) | > 64 | 64 (≈ 151 µM) | 64 (≈ 151 µM) | 64 (≈ 151 µM) | > 64 | > 64 |  |
| CN1CCc2c(c3cc(Cl)ccc3n2Cc2ccc(Cl)cc2)C1 | 16 (≈ 46.3 µM) | 64 (≈ 185 µM) | 64 (≈ 185 µM) | 16 (≈ 46.3 µM) | 16 (≈ 46.3 µM) | 64 (≈ 185 µM) | 64 (≈ 185 µM) |  |
| Cc1ccc2c3c(n(CCCOc4ccc(Cl)cc4)c2c1)CCN(C)C3 | 8 (≈ 21.7 µM) | 32 (≈ 86.7 µM) | 8 (≈ 21.7 µM) | 16 (≈ 43.4 µM) | 8 (≈ 21.7 µM) | 16 (≈ 43.4 µM) | 16 (≈ 43.4 µM) |  |
| CN1CCc2c(c3cccc(Cl)c3n2CCCOc2ccc(Cl)cc2)C1 | 16 (≈ 41.1 µM) | 32 (≈ 82.2 µM) | > 64 | 32 (≈ 82.2 µM) | 16 (≈ 41.1 µM) | 32 (≈ 82.2 µM) | > 64 |  |
| CN1CCc2c(c3cc(Cl)ccc3n2CCCOc2ccc(Cl)cc2)C1 | 8 (≈ 20.5 µM) | 64 (≈ 164 µM) | > 64 | 16 (≈ 41.1 µM) | 16 (≈ 41.1 µM) | 16 (≈ 41.1 µM) | > 64 |  |
| CN1CCc2c(c3cc(Cl)ccc3n2C(=O)c2ccccc2Br)C1 | > 64 | > 64 | > 64 | > 64 | > 64 | 64 (≈ 159 µM) | > 64 |  |
| CN1CCc2c(c3cc(Cl)ccc3n2Cc2ccccc2)C1 | 32 (≈ 103 µM) | 64 (≈ 206 µM) | 16 (≈ 51.5 µM) | 32 (≈ 103 µM) | 16 (≈ 51.5 µM) | 64 (≈ 206 µM) | 64 (≈ 206 µM) |  |
| CCCN1CCc2c(c3cc(Cl)ccc3n2CCCOc2ccc(Cl)cc2)C1 | 16 (≈ 38.3 µM) | > 64 | > 64 | 16 (≈ 38.3 µM) | 16 (≈ 38.3 µM) | 64 (≈ 153 µM) | > 64 |  |
| C#CCn1c2c(c3cc(Cl)ccc31)CN(C)CC2 | 32 (≈ 124 µM) | > 64 | > 64 | 64 (≈ 247 µM) | 32 (≈ 124 µM) | 64 (≈ 247 µM) | > 64 |  |
| COc1ccc2c(c1)c1c(n2CCCOc2ccc(Cl)cc2)CCN(C)C1 | 8 (≈ 20.8 µM) | 32 (≈ 83.1 µM) | 8 (≈ 20.8 µM) | > 64 | 8 (≈ 20.8 µM) | 32 (≈ 83.1 µM) | 32 (≈ 83.1 µM) |  |
| CN1CCc2c(c3cc(Cl)ccc3n2CC#N)C1 | 64 (≈ 246 µM) | > 64 | > 64 | > 64 | 64 (≈ 246 µM) | > 64 | > 64 |  |
| CN1CCc2c(c3cc(Cl)ccc3n2C(=O)c2ccc(Cl)cc2)C1 | 32 (≈ 89.1 µM) | > 64 | 32 (≈ 89.1 µM) | 32 (≈ 89.1 µM) | > 64 | 64 (≈ 178 µM) | > 64 |  |
